Key:
[1] = Cytotoxicity against human Hep2 cells assessed as reduction in cell viability after 5 days by CCK-8 assay; format: cell-based; conditions: HEp-2 cells
Outline: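 Uninfected HEp-2 cells (6000/well) were incubated 5 days with serially diluted compound. Viability was read by CCK-8, and CC50 is the concentration toxic to 50% of cells.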

[2] = Antiviral activity against Human respiratory syncytial virus A strain Long infected in human Hep2 cells assessed as reduction in virus induced cytopathic effect in presence of 10% FBS after 5 days by CCK-8 assay; format: functional, cell-based; conditions: HEp-2, 120 h
Outline: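 HEp-2 cells seeded at 6000/well and infected the next day at MOI 0.02, a dose that gives about 90% CPE by day 5. Serial compound dilutions were present throughout, in standard medium with 10% FBS. Viability was read by CCK-8 at day 5, and EC50 is the concentration that cuts CPE by 50%.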

[3] = Therapeutic index, ratio of CC50 of human Hep2 cells to EC50 for antiviral activity against human respiratory syncytial virus long strain infected in human Hep2 cells after 5 days by CCK-8 assay; format: toxicity, cell-based; conditions: HEp-2 cells, read-out: Ratio CC50/EC50
Outline: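 TI is CC50 over EC50. CC50 comes from uninfected HEp-2 cells; EC50 from 50% reduction of RSV Long CPE in HEp-2 cells (MOI 0.02, 5 days). Both were read by CCK-8 viability.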

[4] = AUC (0 to 24 hrs) in Wistar-Han rat at 10 mg/kg, po administered as single dose via gavage and measured up to 24 hrs by LC/MS/MS analysis; format: ADME, organism-based; design: dose 10 mg/kg, time < 24 hr, route oral; conditions: in vivo
Outline: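 Single-dose PK in male Wistar-Han rats at 2 mg/kg iv or 10 mg/kg po, as a solution in 5% DMSO, 40% PEG400 and 55% 0.9% sodium chloride.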

[5] = Plasma clearance in Wistar-Han rat at 2 mg/kg, iv or 10 mg/kg, po administered as single dose via gavage and measured up to 24 hrs by LC/MS/MS analysis; format: ADME, organism-based
Outline: (§1)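 Male Wistar-Han rats, single dose, 2 mg/kg iv and 10 mg/kg po, run by standard procedures.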

[6] = Half-life in Wistar-Han rat at 2 mg/kg, iv administered as single dose and measured up to 24 hrs by LC/MS/MS analysis; format: ADME, organism-based; conditions: in vivo; outline: as §1
[7] = Volume of distribution at steady state in Wistar-Han rat at 2 mg/kg, iv or 10 mg/kg, po administered as single dose via gavage and measured up to 24 hrs by LC/MS/MS analysis; format: ADME, organism-based; conditions: in vivo, read-out: Vdss; outline: as §1
[8] = Oral bioavailability in Wistar-Han rat at 10 mg/kg administered as single dose via gavage and measured up to 24 hrs by LC/MS/MS analysis; format: ADME, organism-based; conditions: in vivo; outline: as §1

What does the source list for `NC1(CNc2cc(N3CCS(=O)(=O)c4ccccc4C3)nc3ccc(CO)cc23)COC1`?
CC50 at 120 h [1]: > 100000 nM; EC50 [2]: 2 nM; selectivity ratio at 120 h [3]: > 50000

For `Cc1cc2c(NCC3(N)COC3)cc(N3CCS(=O)(=O)c4ccccc4C3)nc2cc1F`, which CC50 at 120 h [1] is on record?
Its CC50 at 120 h is 64000 nM.

What about the EC50 [2] of the same compound?
Its EC50 is 21 nM.

What about the selectivity ratio at 120 h [3] of the same compound?
Its selectivity ratio at 120 h is 3050.

What does the source list for `Cc1ccc2nc(N3CCS(=O)(=O)c4ccccc4C3)cc(NCC3(N)COC3)c2c1F`?
CC50 at 120 h [1]: 93000 nM; EC50 [2]: 23 nM; selectivity ratio at 120 h [3]: 4040

Which CC50 at 120 h [1] does the source give for `CC(C)(O)c1ccc2nc(N3CCS(=O)(=O)c4ccccc4C3)cc(NCC3(N)COC3)c2c1` here?
The CC50 at 120 h was greater than 100000 nM.

And the EC50 [2]?
Its EC50 is greater than 100000 nM.

What about the selectivity ratio at 120 h [3] of the same compound?
Its selectivity ratio at 120 h is less than 1.

For `Cc1cc2c(NCC3(N)COC3)cc(N3CCS(=O)(=O)c4ccccc4C3)nc2c(F)c1F`, which CC50 at 120 h [1] is on record?
Its CC50 at 120 h is 53000 nM.

And the EC50 [2]?
The EC50 was 510 nM.

And the selectivity ratio at 120 h [3]?
The selectivity ratio at 120 h was 104.

For `Cc1ccc2c(c1)S(=O)(=O)CCN(c1cc(NCC3(N)COC3)c3ccccc3n1)C2`, which CC50 at 120 h [1] is on record?
The CC50 at 120 h was 95000 nM.

What about the EC50 [2] of the same compound?
Its EC50 is 74 nM.

What about the selectivity ratio at 120 h [3] of the same compound?
Its selectivity ratio at 120 h is 1280.

With `Cc1ccc2nc(N3CCS(=O)(=O)c4cc(Cl)ccc4C3)cc(NCC3(N)COC3)c2c1` as the compound, how does the CC50 at 120 h [1] read?
Its CC50 at 120 h is 15000 nM.

What about the EC50 [2] of the same compound?
The EC50 was 27 nM.

What about the selectivity ratio at 120 h [3] of the same compound?
The selectivity ratio at 120 h was 560.

With `Cc1ccc2c(c1)S(=O)(=O)CCN(c1cc(NCC3(N)COC3)c3cc(C)ccc3n1)C2` as the compound, how does the CC50 at 120 h [1] read?
Its CC50 at 120 h is 91000 nM.

And the EC50 [2]?
Its EC50 is 5 nM.

And the selectivity ratio at 120 h [3]?
Its selectivity ratio at 120 h is 18200.

With `Cc1ccc2nc(N3CCS(=O)(=O)c4c(F)cccc4C3)cc(NCC3(N)COC3)c2c1` as the compound, how does the CC50 at 120 h [1] read?
Its CC50 at 120 h is 35000 nM.

What about the EC50 [2] of the same compound?
The EC50 was 3 nM.

What about the selectivity ratio at 120 h [3] of the same compound?
The selectivity ratio at 120 h was 11700.

With `NC1(CNc2cc(N3CCS(=O)(=O)c4ccccc4C3)nc3ccncc23)COC1` as the compound, how does the CC50 at 120 h [1] read?
The CC50 at 120 h was 99000 nM.

What about the EC50 [2] of the same compound?
Its EC50 is 12 nM.

And the selectivity ratio at 120 h [3]?
Its selectivity ratio at 120 h is 8250.

Which CC50 at 120 h [1] does the source give for `COc1ccc2c(c1)S(=O)(=O)CCN(c1cc(NCC3(N)COC3)c3ccccc3n1)C2` here?
The CC50 at 120 h was greater than 100000 nM.

And the EC50 [2]?
The EC50 was 8 nM.

And the selectivity ratio at 120 h [3]?
Its selectivity ratio at 120 h is greater than 12500.

Which CC50 at 120 h [1] does the source give for `Cc1ccc2nc(N3CCS(=O)(=O)c4ccccc4C3)nc(NCC3(N)CC3)c2c1` here?
Its CC50 at 120 h is 13000 nM.

What about the EC50 [2] of the same compound?
Its EC50 is 4 nM.

What about the selectivity ratio at 120 h [3] of the same compound?
The selectivity ratio at 120 h was 3250.

For `Cc1ccc2nc(N3CCS(=O)(=O)c4ccc(O)cc4C3)cc(NCC3(N)COC3)c2c1`, which CC50 at 120 h [1] is on record?
The CC50 at 120 h was greater than 100000 nM.

And the EC50 [2]?
The EC50 was 0.8 nM.

What about the selectivity ratio at 120 h [3] of the same compound?
Its selectivity ratio at 120 h is greater than 125000.

With `Cc1ccc2nc(N3CCS(=O)(=O)c4ccccc4C3)cc(NCC3(N)COC3)c2c1` as the compound, how does the CC50 at 120 h [1] read?
Its CC50 at 120 h is greater than 100000 nM.

What about the EC50 [2] of the same compound?
The EC50 was 2 nM.

And the selectivity ratio at 120 h [3]?
The selectivity ratio at 120 h was greater than 50000.

And the AUC(0-t) at 24 h [4]?
Its AUC(0-t) at 24 h is 442 ng·h/mL.

What about the clearance [5] of the same compound?
The clearance was 51 mL/min/kg.

What about the half-life [6] of the same compound?
Its half-life is 1.7 h.

And the Vd [7]?
The Vd was 4.1 L/kg.

And the bioavailability [8]?
Its bioavailability is 13%.

With `NC1(CNc2nc(N3CCS(=O)(=O)c4ccccc4C3)nc3ccccc23)COC1` as the compound, how does the CC50 at 120 h [1] read?
Its CC50 at 120 h is greater than 100000 nM.

What about the EC50 [2] of the same compound?
Its EC50 is 20 nM.

And the selectivity ratio at 120 h [3]?
The selectivity ratio at 120 h was greater than 5000.

For `Cc1ccc2nc(N3CCS(=O)(=O)c4ccccc4C3)nc(NCC(C)(C)N)c2c1`, which CC50 at 120 h [1] is on record?
The CC50 at 120 h was 20000 nM.

And the EC50 [2]?
Its EC50 is 16 nM.

What about the selectivity ratio at 120 h [3] of the same compound?
The selectivity ratio at 120 h was 1250.

Which results are given for `COc1ccc2c(c1)S(=O)(=O)CCN(c1cc(NCC3(N)COC3)c3cc(C)ccc3n1)C2`?
CC50 at 120 h [1]: 92000 nM; EC50 [2]: 1 nM; selectivity ratio at 120 h [3]: 92000

For `COc1cccc2c1S(=O)(=O)CCN(c1cc(NCC3(N)COC3)c3cc(C)ccc3n1)C2`, which CC50 at 120 h [1] is on record?
The CC50 at 120 h was greater than 100000 nM.

And the EC50 [2]?
The EC50 was 350 nM.

What about the selectivity ratio at 120 h [3] of the same compound?
Its selectivity ratio at 120 h is greater than 286.

Which CC50 at 120 h [1] does the source give for `Cc1ccc2nc(N3CCS(=O)(=O)c4ccc(F)cc4C3)cc(NCC3(N)COC3)c2c1` here?
Its CC50 at 120 h is 93000 nM.

And the EC50 [2]?
The EC50 was 72 nM.

What about the selectivity ratio at 120 h [3] of the same compound?
Its selectivity ratio at 120 h is 1290.

With `COc1ccc2c(c1)CN(c1cc(NCC3(N)COC3)c3cc(C)ccc3n1)CCS2(=O)=O` as the compound, how does the CC50 at 120 h [1] read?
Its CC50 at 120 h is 90000 nM.

What about the EC50 [2] of the same compound?
The EC50 was 3 nM.

What about the selectivity ratio at 120 h [3] of the same compound?
Its selectivity ratio at 120 h is 30000.

Which results are given for `Cc1ccc2cc(N3CCS(=O)(=O)c4ccccc4C3)nc(NCC3(N)COC3)c2c1`?
CC50 at 120 h [1]: 81000 nM; EC50 [2]: 220 nM; selectivity ratio at 120 h [3]: 370

With `Cc1ccc2nc(N3CCS(=O)(=O)c4cc(F)ccc4C3)cc(NCC3(N)COC3)c2c1` as the compound, how does the CC50 at 120 h [1] read?
The CC50 at 120 h was 79000 nM.

What about the EC50 [2] of the same compound?
The EC50 was 10 nM.

And the selectivity ratio at 120 h [3]?
The selectivity ratio at 120 h was 7900.

Which CC50 at 120 h [1] does the source give for `Cc1ccc2nc(N3CCS(=O)(=O)c4ccccc4C3)nc(NCC3(N)CCC3)c2c1` here?
Its CC50 at 120 h is 21000 nM.

And the EC50 [2]?
Its EC50 is 100 nM.

And the selectivity ratio at 120 h [3]?
Its selectivity ratio at 120 h is 210.

What does the source list for `NC1(CNc2cc(N3CCS(=O)(=O)c4ccccc4C3)nc3ccc(Cl)cc23)COC1`?
CC50 at 120 h [1]: 87000 nM; EC50 [2]: 34 nM; selectivity ratio at 120 h [3]: 2560

With `NC1(CNc2cc(N3CCS(=O)(=O)c4ccccc4C3)cc3ccccc23)COC1` as the compound, how does the CC50 at 120 h [1] read?
The CC50 at 120 h was 71000 nM.

What about the EC50 [2] of the same compound?
Its EC50 is greater than 31600 nM.

What about the selectivity ratio at 120 h [3] of the same compound?
Its selectivity ratio at 120 h is less than 2.
